Measured values gathered from unrelated publications.
Protocols differ between the studies behind these lines.

| SMILES | assay | system | conditions | concentration |
| --- | --- | --- | --- | --- |
| COc1ccc2[nH]c3c(C)c4ccnc(C(=O)N[C@H](C)CN(C)C)c4cc3c2c1 |  | male C57BL/6 mouse, plasma | intraperitoneal, 10 mg/kg, 2 h, single dose | 40 nM |
| O=S(=O)(c1cccc(C(F)(F)F)c1)N1c2cc(OCc3c(Cl)cncc3Cl)ccc2CC1C(F)(F)F (stereo not shown) |  | mouse, plasma | intraperitoneal, 10 mg/kg, 4 h | 160 nM |
| O=c1cc(-c2ccccc2)oc2c(O)c(O)ccc12 |  | male CD-1 mouse, plasma | oral, 50 mg/kg, 4 h | 24 ng/mL |
| COc1cc(F)c([C@@H]2CNC(=O)[C@H]2NC(=O)Nc2ccccc2)c(F)c1 |  | C57BL/6 mouse, plasma | oral, 3 mg/kg, 1 h | 107 nM |
| C[C@]12C[C@@]34C=CC(=O)[C@@](C)(CCC(=O)Nc5c(O)ccc(C(=O)O)c5O)[C@@H]3[C@H](C[C@@H]1C4)O2 |  | male C57BL/6 mouse, plasma | intravenous, 3 mg/kg, 5 min, single dose | 20000 nM |
| Cc1ccc([N+](=O)[O-])cc1S(=O)(=O)n1c(C)nc2ccccc21 |  | mouse, liver | intraperitoneal, 30 mg/kg, 24 h | 3100 nM |
| Cc1ccc(-c2cccc3cnc(Nc4ccc(C(=O)N5CCOCC5)cc4)nc23)cn1 |  | mouse, brain | intraperitoneal, 10 mg/kg, 2 h | 0 nM |
| O=S(=O)(c1ccc(-c2ccc3nccc(Nc4ccncn4)c3c2)cc1)N1CCOCC1 |  | female BALB/c mouse, plasma | intraperitoneal, 10 mg/kg, 15 min | 4460 ng/mL |
| CC(C)Cc1nn(C)c(=O)c2c(SCCCO)n(Cc3cccc4ccccc34)cc12 |  | mouse, lung | intraperitoneal, 20 mg/kg, 7 days, single dose | 0 nM |
| Cc1c2ccnc(C(=O)N[C@H](C)CN(C)C)c2cc2c3cc(O)ccc3n(C)c12 |  | male C57BL/6 mouse, brain | intraperitoneal, 10 mg/kg, 2 h, single dose | 80 nM |
| c1ccc(-c2nc(N3CCC(c4ccccn4)C3)c3ccccc3n2)nc1 (stereo not shown) |  | female BALB/c mouse, plasma | oral, 50 mg/kg, 24 h | 63.5 ng/mL |
| O=C(O)C1CCN(c2ncc(-c3ccc4c(c3)OCCCO4)s2)CC1 |  | male Swiss mouse, plasma | oral, 30 mg/kg, 8 h, single dose | 4540 ng/mL |
| CC(C)(C)c1cc(NC(=O)Nc2ccc(Oc3ccnc4[nH]c(=O)cnc34)cc2F)n(-c2ccccc2)n1 |  | BALB/c mouse, plasma | oral, 10 mg/kg/day, 24 h | ~1000 nM |
| CC(C)CN(C[C@@H](O)[C@H](Cc1ccccc1)NC(=O)O[C@H]1CO[C@H]2OCC[C@H]21)S(=O)(=O)c1ccc(N)cc1 |  | BALB/c mouse, plasma | intravenous, 2.5 mg/kg, 12 h | 0.33 ng/mL |
| CC(C)(Nc1nc(-c2ccccn2)nc2ccccc12)c1ccccn1 |  | female BALB/c mouse, plasma | oral, 50 mg/kg, 1 h | 4740 ng/mL |
| O=S(=O)(c1cccc(C(F)(F)F)c1)N1CCc2ccc(OCc3c(Cl)cncc3Cl)cc21 |  | mouse, plasma | intraperitoneal, 10 mg/kg, 2 h | 890 nM |
| O=c1nc(N2CCN(CC3CCCCC3)CC2)sc2c([N+](=O)[O-])cc(C(F)(F)F)cc12 |  | CD-1 mouse, lung | oral, 100 mg/kg, 4 h | 620 ng/mL |
| CN(C)c1ncnc2[nH]cc(-c3cccc(Cl)c3)c12 | mass spectrometry | female C57BL/6 mouse, plasma | intraperitoneal, 20 mg/kg, 30 min, single dose | 8700 nM |
| O=S(=O)(c1cccc(C(F)(F)F)n1)N1CCc2ccc(OCc3c(F)cccc3Cl)cc21 |  | mouse, plasma | intraperitoneal, 10 mg/kg, 4 h | 120 nM |
| [2H]c1c([2H])c([2H])c(-c2ccc([C@H](Cn3ccnc3)NC(=O)c3ccc(-c4nnc(-c5ccccc5)o4)cc3)c(Cl)c2)c([2H])c1[2H] |  | BALB/c mouse, liver | oral, 25 mg/kg, 4 h, single dose | 17000 nM |
| O=S(=O)(c1cccc(C(F)(F)F)c1)N1CCc2ccc(OCc3c(F)cncc3Cl)cc21 |  | mouse, plasma | intraperitoneal, 10 mg/kg, 4 h | 210 nM |
| CC(C)Oc1cccc(-c2cnc(N3CCC(C(N)=O)CC3)s2)c1 |  | male Swiss mouse, plasma | oral, 30 mg/kg, 24 h, single dose | 20.6 ng/mL |
